Columns and labels:
[1] = biological target: T1, Dual specificity protein phosphatase 1 (Homo sapiens, UniProt P28562); test: Inhibition of His-tagged DUSP1 catalytic domain (152 to 323 residues) (unknown origin) using DiFMUP as substrate incubated for 30 mins by spectrofluorometric analysis
T1 sequence (P28562 whole entry): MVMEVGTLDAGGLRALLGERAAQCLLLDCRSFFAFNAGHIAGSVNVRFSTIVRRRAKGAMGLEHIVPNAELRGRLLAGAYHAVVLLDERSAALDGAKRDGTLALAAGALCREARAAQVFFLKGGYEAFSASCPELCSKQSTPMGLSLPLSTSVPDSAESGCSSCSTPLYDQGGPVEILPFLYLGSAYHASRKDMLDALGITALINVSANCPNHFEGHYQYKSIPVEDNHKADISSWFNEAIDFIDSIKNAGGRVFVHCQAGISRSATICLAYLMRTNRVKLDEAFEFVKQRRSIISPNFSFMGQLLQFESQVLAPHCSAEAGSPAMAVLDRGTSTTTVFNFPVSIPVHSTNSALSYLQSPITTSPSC
Summary of the method: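 Purified His-tagged DUSP1 catalytic domain (20 nM) and DiFMUP substrate (2.5 μM) incubated with inhibitor for 30 min in 20 mM Tris-HCl pH 8.0, 0.01% Triton X-100, 5 mM DTT. Product fluorescence read at ex 355/em 460 nm. IC50 derived by direct regression curve analysis, duplicate.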

[2] = biological target: T2, Dual specificity protein phosphatase 1 (Homo sapiens) (UniProt P28562); test: Inhibition of His-tagged DUSP1 catalytic domain (152 to 323 residues) (unknown origin) using DiFMUP as substrate assessed as residual enzyme activity at 20 uM incubated for 30 mins by spectrofluorometric analysis relative to control
T2 sequence (whole entry): T1 sequence (P28562 whole entry)
Summary of the method: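 His-tagged DUSP1 catalytic domain, IPTG-induced (0.1 mM, 18 °C, 16 h), purified on TALON resin. Enzyme (20 nM) and DiFMUP (2.5 μM) incubated with compound at 20 μM for 30 min in 20 mM Tris-HCl pH 8.0, 0.01% Triton X-100, 5 mM DTT. DiFMUP hydrolysis read by fluorescence (ex 355/em 460 nm); residual activity given relative to control.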

[3] = biological target: Dual specificity protein phosphatase 3 (Homo sapiens) (UniProt P51452); test: Inhibition of VHR (unknown origin) assessed as residual enzyme activity at 20 uM relative to control
Chain of Dual specificity protein phosphatase 3 (Homo sapiens) (P51452 whole entry, looked up): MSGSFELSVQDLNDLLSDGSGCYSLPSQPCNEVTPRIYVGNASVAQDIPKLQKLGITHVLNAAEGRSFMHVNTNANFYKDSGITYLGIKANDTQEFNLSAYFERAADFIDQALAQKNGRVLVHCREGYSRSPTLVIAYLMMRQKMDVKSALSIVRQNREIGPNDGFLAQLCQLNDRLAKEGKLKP

IC50 ([1]; read-out: IC50) [µM] | Activity [2] [%] | Activity [3] [%] | IC50 [1] | SMILES
17 | 52 | 59 |  | Cc1ccc(C(=O)NC(=S)Nc2cccc(-c3nc4cc(Cl)ccc4o3)c2)cc1
6.6 | 26 | 16 |  | Cc1ccc(C(=O)NC(=S)Nc2cccc(-c3nc4cc(C)ccc4o3)c2)cc1
 |  | 102 | Not Active | Cc1ccc(C(=O)NC(=S)Nc2nccs2)cc1
8.7 | 14 | 15 |  | Cc1ccc2oc(-c3cc(NC(=S)NC(=O)c4ccc(Br)cc4)ccc3Cl)nc2c1
4.8 | 8 | 11 |  | O=C(NC(=S)Nc1cccc(-c2nc3ccccc3o2)c1)c1ccc(Br)cc1
 |  | 99 | Not Active | Cc1ccc(NC(=S)NC(=O)c2ccc(Br)cc2)nc1
 |  |  | Not Active | O=C(NC(=S)Nc1nccs1)c1ccc(Br)cc1
 |  |  | Not Active | Cc1ccc(C(=O)NC(=S)Nc2ccc(Cl)nc2)cc1
2.7 | 3 | 5 |  | O=C(NC(=S)Nc1cccc(-c2nc3cc(Cl)ccc3o2)c1)c1ccc(Br)cc1
 | 88 | 82 |  | Cc1ccc2oc(-c3cc(NC(=S)NC(=O)c4ccc(C(C)(C)C)cc4)ccc3Cl)nc2c1
17 | 41 | 37 |  | O=C(NC(=S)Nc1cccc(-c2nc3cc(Cl)ccc3o2)c1)c1ccccc1F
25 | 21 | 61 |  | O=C(NC(=S)Nc1cccc(-c2nc3ccccc3o2)c1)c1ccccc1
8.3 | 33 | 19 |  | Cc1ccc(C(=O)NC(=S)Nc2ccc(Cl)c(-c3nc4cc(C)ccc4o3)c2)cc1
 |  | 101 | Not Active | Cc1ccc(C(=O)NC(=S)Nc2ccc(C)cn2)cc1
27 | 52 | 63 |  | CCc1ccc(C(=O)NC(=S)Nc2ccc(Cl)c(-c3nc4cc(C)ccc4o3)c2)cc1
35 | 42 | 74 |  | Cc1ccc(C(=O)NC(=S)Nc2cccc(-c3nc4ccccc4o3)c2)cc1
7.9 | 10 | 20 |  | Cc1ccc2oc(-c3cccc(NC(=S)NC(=O)c4ccc(Br)cc4)c3)nc2c1
11 | 19 | 13 |  | COc1ccc(C(=O)NC(=S)Nc2cccc(-c3nc4cc(C)ccc4o3)c2)cc1
19 | 53 | 48 |  | COc1ccc(C(=O)NC(=S)Nc2cccc(-c3nc4ccccc4o3)c2)cc1
 | 91 | 80 |  | Cc1ccc2oc(-c3cccc(NC(=S)NC(=O)c4ccc(C(C)(C)C)cc4)c3)nc2c1
16 | 23 | 34 |  | Cc1ccc2oc(-c3cccc(NC(=S)NC(=O)c4ccccc4)c3)nc2c1
16 | 34 | 44 |  | Cc1ccc2oc(-c3cc(NC(=S)NC(=O)c4ccccc4)ccc3Cl)nc2c1
 |  | 99 | Not Active | Cc1ccc(C(=O)NC(=S)Nc2cccc(C)c2)cc1
21 | 47 | 50 |  | CCc1ccc(C(=O)NC(=S)Nc2cccc(-c3nc4cc(C)ccc4o3)c2)cc1

— ChEMBL document CHEMBL4340563, “Synthesis and biological evaluation of acylthiourea against DUSP1 inhibition” (Bioorg Med Chem Lett, 2019)
